Measurements as given in ChEMBL document CHEMBL4414574, “Structure-Based Discovery and Development of a Series of Potent and Selective Bromodomain and Extra-Terminal Protein Inhibitors” (J Med Chem, 2019).
pIC50: −log10 of the molar value. The source made the active and inactive calls. No cut-off for these calls is given here.

Tests used:
[1] = Solubility of the compound at pH 2 to 7; type: physicochemical; conditions: buffer
Cytochrome P450 2C19 = Cytochrome P450 2C19 (Homo sapiens, UniProt P33261); experiment: Time-dependent inhibition of CYP2C19 in human liver microsomes at 10 uM using mephenytoin as substrate preincubated up to 30 mins followed by NADPH generating system addition and measured after 10 mins; type: ADME
Chain of Cytochrome P450 2C19 (P33261 whole entry): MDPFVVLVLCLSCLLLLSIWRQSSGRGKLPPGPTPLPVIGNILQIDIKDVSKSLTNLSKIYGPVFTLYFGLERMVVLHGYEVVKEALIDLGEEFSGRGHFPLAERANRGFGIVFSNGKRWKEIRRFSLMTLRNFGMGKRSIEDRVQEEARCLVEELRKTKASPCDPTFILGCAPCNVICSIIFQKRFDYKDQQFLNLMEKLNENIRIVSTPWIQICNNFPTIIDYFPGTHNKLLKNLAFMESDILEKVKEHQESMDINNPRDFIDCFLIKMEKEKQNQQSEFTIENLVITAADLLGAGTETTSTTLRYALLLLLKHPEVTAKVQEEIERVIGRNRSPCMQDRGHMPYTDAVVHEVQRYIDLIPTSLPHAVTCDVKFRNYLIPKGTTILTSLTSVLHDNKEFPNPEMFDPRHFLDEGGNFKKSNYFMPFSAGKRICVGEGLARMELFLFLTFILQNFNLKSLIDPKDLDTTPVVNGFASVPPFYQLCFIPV
How it was run: (§1)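 Human liver microsomes 0.2 mg/mL, 100 mM phosphate pH 7.4, 10 μM test compound, preincubated 0, 5, 10 and 30 min at 37 °C; then NADPH plus probe cocktail (5 μM midazolam, 50 μM testosterone, 5 μM dextromethorphan, 10 μM diclofenac, 50 μM phenacetin, 50 μM S-(+)-mephenytoin) added; 10 min reaction; kobs in units of 10^-4/min.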

Cytochrome P450 1A2 = biological target: T1, Cytochrome P450 1A2 (Homo sapiens, UniProt P05177); experiment: Time-dependent inhibition of CYP1A2 in human liver microsomes at 10 uM using phenacetin as substrate preincubated up to 30 mins followed by NADPH generating system addition and measured after 10 mins; type: ADME; how it was run: as §1
T1 sequence (P05177 whole entry): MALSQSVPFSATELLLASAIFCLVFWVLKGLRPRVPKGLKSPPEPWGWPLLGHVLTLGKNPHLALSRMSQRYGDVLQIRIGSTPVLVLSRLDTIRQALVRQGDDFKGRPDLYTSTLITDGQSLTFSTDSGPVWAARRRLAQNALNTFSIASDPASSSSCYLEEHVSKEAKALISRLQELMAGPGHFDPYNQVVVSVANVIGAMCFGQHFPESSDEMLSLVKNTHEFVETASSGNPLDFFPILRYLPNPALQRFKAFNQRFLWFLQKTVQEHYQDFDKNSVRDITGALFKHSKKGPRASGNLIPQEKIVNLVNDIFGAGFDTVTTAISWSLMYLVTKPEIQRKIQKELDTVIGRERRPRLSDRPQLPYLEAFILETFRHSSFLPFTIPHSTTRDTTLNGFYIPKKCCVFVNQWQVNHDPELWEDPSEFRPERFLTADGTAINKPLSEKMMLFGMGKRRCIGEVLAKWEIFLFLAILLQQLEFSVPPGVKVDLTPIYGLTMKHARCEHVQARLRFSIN

Cytochrome P450 2C9 = Cytochrome P450 2C9 (Homo sapiens, UniProt P11712); experiment: Time-dependent inhibition of CYP2C9 in human liver microsomes at 10 uM using diclofenac as substrate preincubated up to 30 mins followed by NADPH generating system addition and measured after 10 mins; type: ADME; how it was run: as §1
Cytochrome P450 2D6 = Cytochrome P450 2D6 (Homo sapiens, UniProt P10635); experiment: Time-dependent inhibition of CYP2D6 in human liver microsomes at 10 uM using dextromethorphan as substrate preincubated up to 30 mins followed by NADPH generating system addition and measured after 10 mins; type: ADME; how it was run: as §1
Chain of Cytochrome P450 2D6 (P10635 whole entry): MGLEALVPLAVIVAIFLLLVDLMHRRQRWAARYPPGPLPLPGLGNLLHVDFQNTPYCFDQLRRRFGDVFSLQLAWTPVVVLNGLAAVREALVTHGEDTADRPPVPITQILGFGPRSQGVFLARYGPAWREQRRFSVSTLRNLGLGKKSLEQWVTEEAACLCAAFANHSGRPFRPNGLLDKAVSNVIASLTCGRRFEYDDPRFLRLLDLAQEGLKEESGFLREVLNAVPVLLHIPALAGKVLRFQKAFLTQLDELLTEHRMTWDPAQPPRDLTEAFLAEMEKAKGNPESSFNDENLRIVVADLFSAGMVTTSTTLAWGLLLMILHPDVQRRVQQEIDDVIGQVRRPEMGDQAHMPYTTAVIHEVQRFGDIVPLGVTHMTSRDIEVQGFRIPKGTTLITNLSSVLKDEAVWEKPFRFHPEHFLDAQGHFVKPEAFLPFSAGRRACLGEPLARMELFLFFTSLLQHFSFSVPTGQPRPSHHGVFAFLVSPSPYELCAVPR

Cytochrome P450 3A4 = Cytochrome P450 3A4 (Homo sapiens, UniProt P08684); experiment: Time-dependent inhibition of CYP3A4 in human liver microsomes at 10 uM using midazolam or testosterone as substrate preincubated up to 30 mins followed by NADPH generating system addition and measured after 10 mins; type: ADME; how it was run: as §1
CYP2C19 = CYP2C19 (Homo sapiens, UniProt P33261); experiment: Reversible inhibition of CYP2C19 in human liver microsomes at 10 uM using mephenytoin as substrate preincubated for 5 mins followed by NADPH generating system addition and measured after 20 mins relative to control; type: ADME; conditions: probe mephenytoin
Chain of CYP2C19 (P33261 whole entry): as the sequence (P33261 whole entry) above
How it was run: (§2)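 Human liver microsomes 0.2 mg/mL, 100 mM phosphate pH 7.4, 10 μM test compound, probe cocktail (10 μM midazolam, 100 μM testosterone, 10 μM dextromethorphan, 20 μM diclofenac, 100 μM phenacetin, 100 μM mephenytoin); organic solvent <1%; 5 min preincubation at 37 °C, started with NADPH-generating system, 20 min reaction; metabolite formation expressed relative to PBS control.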

CYP2C9 = CYP2C9 (Homo sapiens, UniProt P11712); experiment: Reversible inhibition of CYP2C9 in human liver microsomes at 10 uM using diclofenac as substrate preincubated for 5 mins followed by NADPH generating system addition and measured after 20 mins relative to control; type: ADME; conditions: probe diclofenac; how it was run: as §2
[2] = Half life in mouse liver microsomes at 1 uM preincubated for 5 mins followed by NADPH addition and measured after 5 to 30 mins by LC/MS/MS analysis; type: ADME, Microsome; conditions: mouse liver microsomes
[3] = Intrinsic clearance in mouse liver microsomes at 1 uM preincubated for 5 mins followed by NADPH addition and measured after 5 to 30 mins by LC/MS/MS analysis; type: ADME, Microsome; conditions: read-out: CLH
How it was run: (§3)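 Liver microsomes (0.5 mg/mL) preincubated 5 min at 37 °C with 1 μM compound in 0.1 M phosphate buffer pH 7.4 containing 1 mM EDTA and 5 mM MgCl2; started with 1 mM NADPH; sampled at 0, 5, 10 and 30 min; quenched with cold acetonitrile; parent remaining quantified by LC/MS/MS.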

CYP3A4 = CYP3A4 (Homo sapiens, UniProt P08684); experiment: Reversible inhibition of CYP3A4 in human liver microsomes at 10 uM using midazolam or testosterone as substrate preincubated for 5 mins followed by NADPH addition and measured after 20 mins relative to control; type: ADME; conditions: probe midazolam or testosterone; how it was run: as §2
MM1.S [4] = experiment: Antitumor activity against human MM1S cells xenografted in SCID mouse assessed as tumor growth at 20 mg/kg, po administered daily relative to control; type: functional
[5] = Half life in human liver microsomes at 1 uM preincubated for 5 mins followed by NADPH addition and measured after 5 to 30 mins by LC/MS/MS analysis; type: ADME, Microsome
[6] = Intrinsic clearance in human liver microsomes at 1 uM preincubated for 5 mins followed by NADPH addition and measured after 5 to 30 mins by LC/MS/MS analysis; type: ADME, Microsome; conditions: read-out: CLH; how it was run: as §3
[7] = biological target: T2, Bromodomain-containing protein 4 (Homo sapiens, UniProt O60885); experiment: Displacement of 5-FITC labelled (+)-JQ1 from His6-tagged human BRD4 bromodomain 1 expressed in Escherichia coli BL21(DE3) )-codon plus-RIL cells incubated for 4 hrs in dark condition by fluorescence anisotropy binding assay
MM1.S [8] = experiment: Antiproliferative activity against human MM1S cells after 72 hrs by CCK8 or SRB assay; type: functional, cell-based
How it was run: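 IC50 against MM.1S cell proliferation was taken as the mean of three independent experiments, each run in triplicate, reported with SEM.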

[9] = Tmax in ICR mouse at 3 mg/kg, po administered via gavage measured after 0.25 to 24 hrs by UPLC/MS analysis; type: ADME, organism-based; conditions: in vivo
How it was run: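 Male ICR mice dosed orally (3, 10 or 100 mg/kg, per line) in 1% DMSO/0.5% HPMC vehicle; plasma drug levels measured.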

[10] = Cmax in ICR mouse at 3 mg/kg, po administered via gavage measured after 0.25 to 24 hrs by UPLC/MS analysis; type: ADME, organism-based; parameters: dose 3 mg/kg, route oral; conditions: in vivo
How it was run: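 Male ICR mice dosed orally in 1% DMSO/0.5% HPMC vehicle; plasma or brain drug levels used to derive Tmax, Cmax, AUC0-t, AUC0-inf and T1/2.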

[11] = AUC (0 to t) in ICR mouse at 3 mg/kg, po administered via gavage measured after 0.25 to 24 hrs by UPLC/MS analysis; type: ADME, organism-based; parameters: time upper 24 hr, time lower 0.25 hr, dose 3 mg/kg, route oral; conditions: in vivo
How it was run: (§4)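 Male ICR mice were dosed orally in 1% DMSO/0.5% HPMC vehicle. Plasma (and brain, where stated) concentrations gave Tmax, Cmax, T1/2, AUC0-t and AUC0-inf.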

[12] = AUC (0 to infinity) in ICR mouse at 3 mg/kg, po administered via gavage measured after 0.25 to 24 hrs by UPLC/MS analysis; type: ADME, organism-based; parameters: dose 3 mg/kg, time infinity, route oral; conditions: in vivo; how it was run: as §4
[13] = Half life in ICR mouse at 3 mg/kg, po administered via gavage measured after 0.25 to 24 hrs by UPLC/MS analysis; type: ADME, organism-based; conditions: in vivo
How it was run: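 Male ICR mice dosed orally; vehicle 1% DMSO/0.5% HPMC. Plasma pharmacokinetic parameters, including T1/2, were determined after the single oral dose.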

[14] = biological target: Bromodomain-containing protein 2 (Homo sapiens) (UniProt P25440); experiment: Inhibition of BRD2 bromodomain 1 (unknown origin)
Chain of Bromodomain-containing protein 2 (Homo sapiens) (P25440 whole entry, looked up): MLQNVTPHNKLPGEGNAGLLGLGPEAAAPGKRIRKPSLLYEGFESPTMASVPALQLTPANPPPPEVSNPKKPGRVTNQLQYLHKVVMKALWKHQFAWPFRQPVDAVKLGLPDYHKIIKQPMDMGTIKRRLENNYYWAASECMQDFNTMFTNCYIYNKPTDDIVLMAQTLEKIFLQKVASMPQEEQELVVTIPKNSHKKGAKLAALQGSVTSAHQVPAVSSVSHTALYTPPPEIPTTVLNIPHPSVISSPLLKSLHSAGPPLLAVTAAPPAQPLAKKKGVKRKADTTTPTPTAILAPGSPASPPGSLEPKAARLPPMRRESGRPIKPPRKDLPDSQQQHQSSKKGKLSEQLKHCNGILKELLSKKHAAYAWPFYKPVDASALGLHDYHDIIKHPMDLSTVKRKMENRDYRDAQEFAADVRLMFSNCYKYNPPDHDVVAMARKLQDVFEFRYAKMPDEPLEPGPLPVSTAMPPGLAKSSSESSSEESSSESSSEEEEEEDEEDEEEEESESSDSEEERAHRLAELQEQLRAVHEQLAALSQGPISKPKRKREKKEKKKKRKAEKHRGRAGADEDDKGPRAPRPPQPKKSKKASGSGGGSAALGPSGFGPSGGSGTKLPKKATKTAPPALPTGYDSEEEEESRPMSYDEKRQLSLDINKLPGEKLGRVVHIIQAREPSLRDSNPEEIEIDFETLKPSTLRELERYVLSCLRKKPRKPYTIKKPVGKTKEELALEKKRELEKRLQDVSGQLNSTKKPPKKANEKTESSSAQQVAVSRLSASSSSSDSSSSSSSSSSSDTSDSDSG

[15] = biological target: Bromodomain-containing protein 2 (Homo sapiens) (UniProt P25440); experiment: Inhibition of BRD2 bromodomain 2 (unknown origin)
How it was run: (§5)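 Bromodomain binding panel (32 bromodomains) screened at 1 μM; primary binding read-out reported as percent of control, lower values meaning stronger binding.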

[16] = biological target: T2, Bromodomain-containing protein 4; experiment: Inhibition of BRD4 bromodomain 1 (unknown origin)
How it was run: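 BRD4 BD1 (His6-tagged, E. coli BL21(DE3)-expressed, Ni-NTA purified) at 10 nM with 5 nM FITC-labelled (+)-JQ1 tracer; 50 mM HEPES pH 7.4, 150 mM NaCl, 0.5 mM CHAPS, DMSO 2‰ final; graded inhibitor; 4 h dark equilibration at room temperature; fluorescence anisotropy read (ex 485/em 530 nm). IC50 from two independent experiments in duplicate, mean ± SEM.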

[17] = biological target: Histone acetyltransferase p300 (Homo sapiens) (UniProt Q09472); experiment: Inhibition of EP300 (unknown origin) at 1 uM; how it was run: as §5
Chain of Histone acetyltransferase p300 (Homo sapiens) (Q09472 whole entry): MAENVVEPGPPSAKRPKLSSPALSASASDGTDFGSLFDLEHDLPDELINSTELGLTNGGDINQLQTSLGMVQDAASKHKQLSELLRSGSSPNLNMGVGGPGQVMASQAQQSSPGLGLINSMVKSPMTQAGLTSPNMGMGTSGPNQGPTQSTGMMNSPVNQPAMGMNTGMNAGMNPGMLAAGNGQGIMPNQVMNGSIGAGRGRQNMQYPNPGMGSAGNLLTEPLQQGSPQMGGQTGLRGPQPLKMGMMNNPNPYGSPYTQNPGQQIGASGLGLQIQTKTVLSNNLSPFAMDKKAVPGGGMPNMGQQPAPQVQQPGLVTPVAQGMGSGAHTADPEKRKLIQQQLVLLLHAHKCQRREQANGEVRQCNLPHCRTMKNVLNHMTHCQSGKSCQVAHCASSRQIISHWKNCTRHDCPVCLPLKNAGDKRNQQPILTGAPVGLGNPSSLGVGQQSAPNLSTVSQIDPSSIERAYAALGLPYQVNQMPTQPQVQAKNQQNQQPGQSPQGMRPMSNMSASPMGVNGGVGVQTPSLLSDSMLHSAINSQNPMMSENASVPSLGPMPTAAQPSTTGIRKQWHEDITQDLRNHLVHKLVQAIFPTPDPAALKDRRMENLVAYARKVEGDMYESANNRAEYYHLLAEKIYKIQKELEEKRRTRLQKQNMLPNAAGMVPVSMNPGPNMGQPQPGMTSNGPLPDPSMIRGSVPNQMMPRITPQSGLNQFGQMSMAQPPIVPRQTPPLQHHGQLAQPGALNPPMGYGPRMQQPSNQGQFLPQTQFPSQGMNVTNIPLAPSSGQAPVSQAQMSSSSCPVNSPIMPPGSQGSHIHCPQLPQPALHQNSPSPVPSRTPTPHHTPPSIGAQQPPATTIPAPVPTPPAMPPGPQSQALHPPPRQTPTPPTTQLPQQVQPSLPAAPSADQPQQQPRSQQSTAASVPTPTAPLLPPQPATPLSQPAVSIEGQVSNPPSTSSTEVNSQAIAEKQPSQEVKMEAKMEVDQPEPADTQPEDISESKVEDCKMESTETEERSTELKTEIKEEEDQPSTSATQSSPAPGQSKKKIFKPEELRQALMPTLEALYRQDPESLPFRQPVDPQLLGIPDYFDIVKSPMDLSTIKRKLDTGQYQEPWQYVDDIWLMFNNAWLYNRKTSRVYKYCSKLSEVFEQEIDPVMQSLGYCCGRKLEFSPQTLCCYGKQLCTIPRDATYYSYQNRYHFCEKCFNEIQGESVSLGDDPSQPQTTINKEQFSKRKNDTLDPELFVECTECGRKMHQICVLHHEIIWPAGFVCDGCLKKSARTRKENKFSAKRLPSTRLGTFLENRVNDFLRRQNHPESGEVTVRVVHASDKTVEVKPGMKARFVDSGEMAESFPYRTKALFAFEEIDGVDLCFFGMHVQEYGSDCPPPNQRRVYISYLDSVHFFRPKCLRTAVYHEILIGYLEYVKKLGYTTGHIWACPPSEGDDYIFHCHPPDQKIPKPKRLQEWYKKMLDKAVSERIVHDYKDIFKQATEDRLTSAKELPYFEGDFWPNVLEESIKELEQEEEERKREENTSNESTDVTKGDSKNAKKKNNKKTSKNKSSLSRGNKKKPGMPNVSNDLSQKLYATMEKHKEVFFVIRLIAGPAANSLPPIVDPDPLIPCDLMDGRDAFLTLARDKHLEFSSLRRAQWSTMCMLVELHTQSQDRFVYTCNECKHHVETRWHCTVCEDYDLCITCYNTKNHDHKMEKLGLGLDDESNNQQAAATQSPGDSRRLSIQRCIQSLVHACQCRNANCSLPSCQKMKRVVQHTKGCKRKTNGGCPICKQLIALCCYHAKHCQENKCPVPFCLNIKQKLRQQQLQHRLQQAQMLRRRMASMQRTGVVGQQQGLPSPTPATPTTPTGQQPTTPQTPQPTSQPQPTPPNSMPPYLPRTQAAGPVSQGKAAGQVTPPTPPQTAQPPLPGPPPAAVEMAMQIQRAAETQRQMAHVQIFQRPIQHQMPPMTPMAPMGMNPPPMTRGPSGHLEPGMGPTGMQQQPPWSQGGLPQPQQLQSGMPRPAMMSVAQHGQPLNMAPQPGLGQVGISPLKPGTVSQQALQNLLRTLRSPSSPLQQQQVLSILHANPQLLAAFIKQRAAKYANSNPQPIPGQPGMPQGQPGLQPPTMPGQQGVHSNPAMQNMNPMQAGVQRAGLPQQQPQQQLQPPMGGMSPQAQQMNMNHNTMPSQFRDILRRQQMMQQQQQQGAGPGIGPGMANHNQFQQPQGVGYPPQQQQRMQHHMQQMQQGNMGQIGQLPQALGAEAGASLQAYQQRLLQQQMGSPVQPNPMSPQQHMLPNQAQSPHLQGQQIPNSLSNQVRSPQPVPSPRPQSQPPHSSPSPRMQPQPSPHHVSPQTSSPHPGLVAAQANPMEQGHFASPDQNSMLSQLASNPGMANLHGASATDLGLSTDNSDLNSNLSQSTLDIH

[18] = biological target: T2, Bromodomain-containing protein 4; experiment: Inhibition of BRD4 bromodomain 2 (unknown origin)
[19] = Solubility of the compound in water; type: physicochemical; conditions: buffer

- solubility [1]: Insoluble
- TDI (Cytochrome P450 2C19): Not Active
- TDI (Cytochrome P450 1A2): Not Active
- TDI (Cytochrome P450 2C9): Not Active
- TDI (Cytochrome P450 2D6): Not Active
- TDI (Cytochrome P450 3A4): Not Active
- inhibition at 20 min, 10 µM (CYP2C19): 41%
- inhibition at 20 min, 10 µM (CYP2C9): 10%
- half-life at 1 µM [2]: 3 min
- microsomal CLint at 1 µM [3]: 460 µL/min/mg
- inhibition at 20 min, 10 µM (CYP3A4): 3%
- half-life at 1 µM [5]: 31.5 min
- microsomal CLint at 1 µM [6]: 44 µL/min/mg
- pIC50 [7]: 8.24
- pIC50 (MM1.S [8]): 8.48
- Tmax [9]: 18 min
- Cmax [10]: 265 ng/mL
- AUC(0-t) [11]: 243 ng·h/mL
- AUC(0-inf) [12]: 244 ng·h/mL
- half-life [13]: 42 min
- inhibition activity call (active/inactive) [14]: Active
- inhibition [15]: Active
- inhibition [16]: Active
- inhibition [17]: inactive
- inhibition [18]: Active
- solubility [19]: Insoluble
Compound: Cc1ccc(-n2c(C)nnc2-c2ccc3c(c2)N(C2CC2)C(C)C(=O)N3C)cc1 (configuration not stated)
- T/C (MM1.S [4]): 67.4%
